Source: ChEMBL document CHEMBL4196022, “Alkynyl-containing phenylthiazoles: Systemically active antibacterial agents effective against methicillin-resistant Staphylococcus aureus (MRSA)” (Eur J Med Chem, 2018)
In brackets after ≈: the same amount, converted by molar mass.

Key:
Staphylococcus aureus [1] = experiment: Antibacterial activity against methicillin-resistant Staphylococcus aureus NRS107 after 20 hrs by broth microdilution assay; format: functional; settings: NRS107, 20 h
How it was run: (§1)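 Broth microdilution per CLSI in cation-adjusted Mueller Hinton broth. Compounds serially diluted, in triplicate. Incubation at 37 °C for at least 20 hours. MIC taken as the lowest concentration with no visible bacterial growth.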

Staphylococcus aureus [2] = experiment: Ratio of MBC to MIC for vancomycin-resistant Staphylococcus aureus VRS11a; format: functional
How it was run: (§2)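 MBC/MIC ratio. […] MBC by plating no-growth wells onto tryptic soy agar at 37 °C for at least 18 h; taken as the concentration giving 99.9% growth inhibition.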

Staphylococcus aureus [3] = experiment: Ratio of MBC to MIC for methicillin-resistant Staphylococcus aureus NRS107; format: functional; how it was run: as §2
Staphylococcus aureus [4] = experiment: Ratio of MBC to MIC for methicillin-resistant Staphylococcus aureus USA300; format: functional; how it was run: as §2
Staphylococcus aureus [5] = experiment: Antibacterial activity against vancomycin-resistant Staphylococcus aureus VRS11a after 20 hrs by broth microdilution assay; format: functional; how it was run: as §1
Staphylococcus aureus [6] = experiment: Antibacterial activity against vancomycin-resistant Staphylococcus aureus VRS12 after 20 hrs by broth microdilution assay; format: functional; settings: VRS12, 20 h; how it was run: as §1
Staphylococcus aureus [7] = experiment: Ratio of MBC to MIC for vancomycin-resistant Staphylococcus aureus VRS10; format: functional; how it was run: as §2
Staphylococcus aureus [8] = experiment: Antibacterial activity against methicillin-resistant Staphylococcus aureus USA300 after 20 hrs by broth microdilution assay; format: functional; settings: USA300, 20 h; how it was run: as §1
Staphylococcus aureus [9] = experiment: Antibacterial activity against vancomycin-resistant Staphylococcus aureus VRS10 after 20 hrs by broth microdilution assay; format: functional; settings: VRS10, 20 h; how it was run: as §1
Staphylococcus aureus [10] = experiment: Potency index, ratio of vancomycin MIC to compound MIC for antibacterial activity against vancomycin-resistant Staphylococcus aureus VRS12; format: functional
Staphylococcus aureus [11] = experiment: Bactericidal activity against methicillin-resistant Staphylococcus aureus NRS119 up to 18 hrs by broth microdilution assay; format: functional; settings: NRS119, 18 h, read-out: MBC99.9
Staphylococcus aureus [12] = experiment: Bactericidal activity against methicillin resistant vancomycin-resistant Staphylococcus aureus VRS12 up to 18 hrs by broth microdilution assay; format: functional; settings: VRS12, 18 h, read-out: MBC99.9
How it was run: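 MBC set up from the MIC plates. Aliquots from wells with no growth spotted onto tryptic soy agar and incubated at 37 °C for at least 18 hours. MBC taken as the lowest concentration giving 99.9% inhibition of bacterial growth.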

Staphylococcus aureus [13] = experiment: Bactericidal activity against methicillin resistant vancomycin-resistant Staphylococcus aureus VRS11a up to 18 hrs by broth microdilution assay; format: functional; settings: read-out: MBC99.9
Staphylococcus aureus [14] = experiment: Bactericidal activity against methicillin resistant Staphylococcus aureus NRS123 (USA400) up to 18 hrs by broth microdilution assay; format: functional; settings: read-out: MBC99.9
Staphylococcus aureus [15] = experiment: Ratio of MBC to MIC for vancomycin-resistant Staphylococcus aureus VRS12; format: functional; how it was run: as §2
Staphylococcus aureus [16] = experiment: Ratio of MBC to MIC for methicillin-resistant Staphylococcus aureus NRS123 (USA400); format: functional; how it was run: as §2
Staphylococcus aureus [17] = experiment: Bactericidal activity against methicillin-resistant Staphylococcus aureus NRS107 up to 18 hrs by broth microdilution assay; format: functional; settings: NRS107, 18 h, read-out: MBC99.9
Staphylococcus aureus [18] = experiment: Potency index, ratio of vancomycin MIC to compound MIC for antibacterial activity against vancomycin-resistant Staphylococcus aureus VRS11a; format: functional
Staphylococcus aureus [19] = experiment: Potency index, ratio of vancomycin MIC to compound MIC for antibacterial activity against vancomycin-resistant Staphylococcus aureus VRS10; format: functional
Staphylococcus aureus [20] = experiment: Antibacterial activity against methicillin-resistant Staphylococcus aureus NRS119 after 20 hrs by broth microdilution assay; format: functional; settings: NRS119, 20 h; how it was run: as §1
Staphylococcus aureus [21] = experiment: Bactericidal activity against methicillin-resistant Staphylococcus aureus USA300 up to 18 hrs by broth microdilution assay; format: functional; settings: USA300, 18 h, read-out: MBC99.9
Staphylococcus aureus [22] = experiment: Bactericidal activity against methicillin resistant vancomycin-resistant Staphylococcus aureus VRS10 up to 18 hrs by broth microdilution assay; format: functional; settings: VRS10, 18 h, read-out: MBC99.9
Staphylococcus aureus [23] = experiment: Ratio of MBC to MIC for methicillin-resistant Staphylococcus aureus NRS119; format: functional; how it was run: as §2
Staphylococcus aureus [24] = experiment: Antibacterial activity against methicillin-resistant Staphylococcus aureus NRS123 (USA400) after 20 hrs by broth microdilution assay; format: functional; how it was run: as §1
HRT-18 cell line = experiment: Cytotoxicity against human HRT18 cells assessed as reduction in cell viability up to 32 ug/ml after 2 hrs by MTS assay; format: cell-based; settings: hrt-18, 2 h
[25] = Selectivity index, ratio of toxic concentration for human HRT18 cells to MIC for methicillin-resistant Staphylococcus aureus; format: toxicity; settings: read-out: Selectivity Index

| SMILES | MIC (Staphylococcus aureus [1]) [µg/mL] | Ratio (Staphylococcus aureus [3]) | Ratio (Staphylococcus aureus [4]) | MIC (Staphylococcus aureus [5]) [µg/mL] | MIC (Staphylococcus aureus [6]) [µg/mL] | Ratio (Staphylococcus aureus [7]) | MIC (Staphylococcus aureus [8]) [µg/mL] | MIC (Staphylococcus aureus [9]) [µg/mL] | Ratio (Staphylococcus aureus [10]) | MBC (Staphylococcus aureus [11]) [µg/mL] | MBC (Staphylococcus aureus [12]) [µg/mL] | MBC (Staphylococcus aureus [13]) [µg/mL] | MBC (Staphylococcus aureus [14]) [µg/mL] | Ratio (Staphylococcus aureus [15]) | MBC (Staphylococcus aureus [17]) [µg/mL] | Ratio (Staphylococcus aureus [18]) | Ratio (Staphylococcus aureus [19]) | MIC (Staphylococcus aureus [20]) [µg/mL] | MBC (Staphylococcus aureus [21]) [µg/mL] | MBC (Staphylococcus aureus [22]) [µg/mL] | other results |
| --- | --- | --- | --- | --- | --- | --- | --- | --- | --- | --- | --- | --- | --- | --- | --- | --- | --- | --- | --- | --- | --- |
| CCCCCC#Cc1ccc(-c2nc(C)c(/C(C)=N/NC3=NCCN3)s2)cc1 | 16 (≈ 40.7 µM) | <=3 | <=3 | 8 (≈ 20.3 µM) | 16 (≈ 40.7 µM) | <=3 | 4 (≈ 10.2 µM) | 8 (≈ 20.3 µM) | >100 | 32 (≈ 81.3 µM) | 32 (≈ 81.3 µM) | 16 (≈ 40.7 µM) | 32 (≈ 81.3 µM) | <=3 | 32 (≈ 81.3 µM) | >100 | >100 | 16 (≈ 40.7 µM) | 8 (≈ 20.3 µM) | 64 (≈ 163 µM) | Ratio (Staphylococcus aureus [2]): <=3; Ratio (Staphylococcus aureus [16]): <=3; Ratio (Staphylococcus aureus [23]): <=3; MIC (Staphylococcus aureus [24]): 16 µg/mL (≈ 40.7 µM) |
| C/C(=N\NC(=N)N)c1sc(-c2ccc(C#CC(C)(C)N)cc2)nc1C |  |  | <=3 |  |  |  | 64 (≈ 181 µM) |  |  |  |  |  |  |  |  |  |  |  | 64 (≈ 181 µM) |  |  |
| C/C(=N\NC(=N)N)c1sc(-c2ccc(C#CC(C)(C)C)cc2)nc1C | 2 (≈ 5.66 µM) | <=3 | <=3 | 2 (≈ 5.66 µM) | 4 (≈ 11.3 µM) | <=3 | 4 (≈ 11.3 µM) | 4 (≈ 11.3 µM) | 4 | 2 (≈ 5.66 µM) | 4 (≈ 11.3 µM) | 8 (≈ 22.6 µM) | 16 (≈ 45.3 µM) | <=3 | 4 (≈ 11.3 µM) | >100 | >100 | 2 (≈ 5.66 µM) | 4 (≈ 11.3 µM) | 4 (≈ 11.3 µM) | Ratio (Staphylococcus aureus [2]; read-out: Ratio): 4; Activity (HRT-18 cell line): Non-Toxic; selectivity ratio [25]: 7 to 31; Ratio (Staphylococcus aureus [16]; read-out: Ratio): 4; Ratio (Staphylococcus aureus [23]): <=3; MIC (Staphylococcus aureus [24]): 4 µg/mL (≈ 11.3 µM) |
| C/C(=N\NC1=NCCN1)c1sc(-c2ccc(C#CC(C)(C)N)cc2)nc1C |  |  | <=3 |  |  |  | > 64 |  |  |  |  |  |  |  |  |  |  |  | > 64 |  |  |
| C/C(=N\NC1=NCCN1)c1sc(-c2ccc(C#CCC3CCCC3)cc2)nc1C |  |  | <=3 |  |  |  | 8 (≈ 19.7 µM) |  |  |  |  |  |  |  |  |  |  |  | 32 (≈ 78.9 µM) |  |  |
| CCCC#Cc1ccc(-c2nc(C)c(/C(C)=N/NC3=NCCN3)s2)cc1 |  |  | <=3 |  |  |  | > 64 |  |  |  |  |  |  |  |  |  |  |  | > 64 |  |  |
| C/C(=N\NC1=NCCN1)c1sc(-c2ccc(C#CC3CCCCC3)cc2)nc1C |  |  | <=3 |  |  |  | 8 (≈ 19.7 µM) |  |  |  |  |  |  |  |  |  |  |  | 8 (≈ 19.7 µM) |  |  |
| CCCCCCC#Cc1ccc(-c2nc(C)c(/C(C)=N/NC3=NCCN3)s2)cc1 |  |  | <=3 |  |  |  | 8 (≈ 19.6 µM) |  |  |  |  |  |  |  |  |  |  |  | 16 (≈ 39.3 µM) |  |  |
| C/C(=N\NC1=NCCN1)c1sc(-c2ccc(C#CC(C)(C)C)cc2)nc1C | 2 (≈ 5.27 µM) | <=3 | <=3 | 4 (≈ 10.5 µM) | 4 (≈ 10.5 µM) | <=3 | 2 (≈ 5.27 µM) | 4 (≈ 10.5 µM) | 4 | 2 (≈ 5.27 µM) | 8 (≈ 21.1 µM) | 4 (≈ 10.5 µM) | 16 (≈ 42.2 µM) | <=3 | 4 (≈ 10.5 µM) | >100 | >100 | 2 (≈ 5.27 µM) | 4 (≈ 10.5 µM) | 4 (≈ 10.5 µM) | Ratio (Staphylococcus aureus [2]): <=3; Activity (HRT-18 cell line): Non-Toxic; selectivity ratio [25]: 7 to 31; Ratio (Staphylococcus aureus [16]; read-out: Ratio): 4; Ratio (Staphylococcus aureus [23]): <=3; MIC (Staphylococcus aureus [24]): 4 µg/mL (≈ 10.5 µM) |
| C/C(=N\NC1=NCCN1)c1sc(-c2ccc(C#Cc3ccccc3)cc2)nc1C |  |  | <=3 |  |  |  | 8 (≈ 20 µM) |  |  |  |  |  |  |  |  |  |  |  | 16 (≈ 40 µM) |  |  |
| C/C(=N\NC(=N)N)c1sc(-c2ccc(C#CCC3CCCC3)cc2)nc1C | 2 (≈ 5.27 µM) | <=3 | <=3 | 4 (≈ 10.5 µM) | 2 (≈ 5.27 µM) | <=3 | 4 (≈ 10.5 µM) | 2 (≈ 5.27 µM) | >100 | 4 (≈ 10.5 µM) | 2 (≈ 5.27 µM) | 4 (≈ 10.5 µM) | 2 (≈ 5.27 µM) | <=3 | 4 (≈ 10.5 µM) | >100 | >100 | 4 (≈ 10.5 µM) | 4 (≈ 10.5 µM) | 4 (≈ 10.5 µM) | Ratio (Staphylococcus aureus [2]): <=3; Ratio (Staphylococcus aureus [16]): <=3; Ratio (Staphylococcus aureus [23]): <=3; MIC (Staphylococcus aureus [24]): 2 µg/mL (≈ 5.27 µM) |
| C/C(=N\NC1=NCCN1)c1sc(-c2ccc(C#CC3CCCC3)cc2)nc1C | 16 (≈ 40.9 µM) | <=3 | <=3 | 8 (≈ 20.4 µM) | 16 (≈ 40.9 µM) | <=3 | 4 (≈ 10.2 µM) | 4 (≈ 10.2 µM) | >100 | 32 (≈ 81.7 µM) | 16 (≈ 40.9 µM) | 8 (≈ 20.4 µM) | 32 (≈ 81.7 µM) | <=3 | 32 (≈ 81.7 µM) | >100 | >100 | 32 (≈ 81.7 µM) | 16 (≈ 40.9 µM) | 8 (≈ 20.4 µM) | Ratio (Staphylococcus aureus [2]): <=3; Ratio (Staphylococcus aureus [16]): <=3; Ratio (Staphylococcus aureus [23]): <=3; MIC (Staphylococcus aureus [24]): 16 µg/mL (≈ 40.9 µM) |
| CCCCCCC#Cc1ccc(-c2nc(C)c(/C(C)=N/NC(=N)N)s2)cc1 | 4 (≈ 10.5 µM) | <=3 | <=3 | 0.5 (≈ 1.31 µM) | 2 (≈ 5.24 µM) | <=3 | 4 (≈ 10.5 µM) | 2 (≈ 5.24 µM) | 8 | 4 (≈ 10.5 µM) | 4 (≈ 10.5 µM) | 2 (≈ 5.24 µM) | 4 (≈ 10.5 µM) | <=3 | 8 (≈ 21 µM) | >100 | >100 | 1 (≈ 2.62 µM) | 8 (≈ 21 µM) | 4 (≈ 10.5 µM) | Ratio (Staphylococcus aureus [2]; read-out: Ratio): 4; Activity (HRT-18 cell line): Non-Toxic; selectivity ratio [25]: 7 to 31; Ratio (Staphylococcus aureus [16]): <=3; Ratio (Staphylococcus aureus [23]; read-out: Ratio): 4; MIC (Staphylococcus aureus [24]): 4 µg/mL (≈ 10.5 µM) |
